ChEMBL document CHEMBL1127380, “(4-[18F]fluoro-3-iodobenzyl)guanidine, a potential MIBG analogue for positron emission tomography” (J Med Chem, 1994)

Key:
Mus musculus [1] = organism: Mus musculus; assay: Tissue distribution expressed as percentage injected dose per gram of tissue in normal mice brain after 2 hour; type: ADME, organism-based; settings: in vivo
Procedure, shortened: (§1)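 Normal BALB/c mice, 26–29 g, given 4 μCi of the nca 18F tracer via tail vein. Groups killed with halothane at 1, 2 or 4 h post-injection. Tissues washed in saline, blot-dried, weighed and γ-counted for ¹⁸F. Values are mean ± SD as % ID/g; n = 10 at 1 and 2 h, n = 5 at 4 h.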

Mus musculus [2] = organism: Mus musculus; assay: Tissue distribution expressed as percentage injected dose per gram of tissue in normal mice kidney after 2 hour; type: ADME, organism-based; settings: in vivo; procedure, shortened: as §1
Mus musculus [3] = organism: Mus musculus; assay: Tissue distribution expressed as percentage injected dose per gram of tissue in normal mice adrenals after 2 hour; type: ADME, organism-based, Adrenal gland; settings: in vivo; procedure, shortened: as §1
Mus musculus [4] = organism: Mus musculus; assay: Tissue distribution expressed as percentage injected dose per gram of tissue in normal mice lungs after 1 hour; type: ADME, organism-based, Lung; settings: in vivo; procedure, shortened: as §1
Mus musculus [5] = organism: Mus musculus; assay: Tissue distribution expressed as percentage injected dose per gram of tissue in normal mice small intestine after 4 hour; type: ADME, organism-based; settings: in vivo; procedure, shortened: as §1
Mus musculus [6] = organism: Mus musculus; assay: Tissue distribution expressed as percentage injected dose per gram of tissue in normal mice blood after 2 hour; type: ADME, organism-based; settings: in vivo; procedure, shortened: as §1
Mus musculus [7] = organism: Mus musculus; assay: Tissue distribution expressed as percentage injected dose per gram of tissue in normal mice muscle after 2 hour; type: ADME, organism-based; settings: in vivo; procedure, shortened: as §1
Mus musculus [8] = organism: Mus musculus; assay: Tissue distribution expressed as percentage injected dose per gram of tissue in normal mice stomach after 2 hour; type: ADME, organism-based; settings: in vivo; procedure, shortened: as §1
Mus musculus [9] = organism: Mus musculus; assay: Tissue distribution expressed as percentage injected dose per gram of tissue in normal mice stomach after 4 hour; type: ADME, organism-based; settings: in vivo; procedure, shortened: as §1
Mus musculus [10] = organism: Mus musculus; assay: Tissue distribution expressed as percentage injected dose per gram of tissue in normal mice lungs after 2 hour; type: ADME, organism-based, Lung; settings: in vivo; procedure, shortened: as §1
SK-N-SH = assay: The compound was tested for the concentration of inhibition by unlabelled analogues to SK-N-SH human neuroblastoma cells; type: functional, cell-based
Procedure, shortened: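 SK-N-SH neuroblastoma cells, 4 × 10⁵/well, with about 1 μCi 18F-labelled tracer or 0.1 μCi nca [¹²⁵I]MIBG plus graded concentrations of unlabelled benzylguanidines, in triplicate; 2 h at 37 °C. Nonspecific binding: 1 μM desipramine preincubation, 30 min. Cells washed twice in PBS, lysed in 0.5 N NaOH, γ-counted. Specific binding as % of control plotted against inhibitor concentration.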

Mus musculus [11] = organism: Mus musculus; assay: Tissue distribution expressed as percentage injected dose per gram of tissue in normal mice thyroid after 2 hour; type: ADME, organism-based, Thyroid gland; settings: in vivo; procedure, shortened: as §1
Mus musculus [12] = organism: Mus musculus; assay: Tissue distribution expressed as percentage injected dose per gram of tissue in normal mice liver after 4 hour; type: ADME, organism-based; settings: in vivo; procedure, shortened: as §1
Mus musculus [13] = organism: Mus musculus; assay: Tissue distribution expressed as percentage injected dose per gram of tissue in normal mice bone after 1 hour; type: ADME, organism-based, Bone element; settings: in vivo; procedure, shortened: as §1
Mus musculus [14] = organism: Mus musculus; assay: Tissue distribution expressed as percentage injected dose per gram of tissue in normal mice heart after 2 hour; type: ADME, organism-based; settings: in vivo; procedure, shortened: as §1
Mus musculus [15] = organism: Mus musculus; assay: Tissue distribution expressed as percentage injected dose per gram of tissue in normal mice adrenals after 4 hour; type: ADME, organism-based, Adrenal gland; settings: in vivo; procedure, shortened: as §1
Mus musculus [16] = organism: Mus musculus; assay: Tissue distribution expressed as percentage injected dose per gram of tissue in normal mice adrenals after 1 hour; type: ADME, organism-based, Adrenal gland; settings: in vivo; procedure, shortened: as §1
Mus musculus [17] = organism: Mus musculus; assay: Tissue distribution expressed as percentage injected dose per gram of tissue in normal mice spleen after 4 hour; type: ADME, organism-based; settings: in vivo; procedure, shortened: as §1
Mus musculus [18] = organism: Mus musculus; assay: Tissue distribution expressed as percentage injected dose per gram of tissue in normal mice blood after 1 hour; type: ADME, organism-based; settings: in vivo; procedure, shortened: as §1
Mus musculus [19] = organism: Mus musculus; assay: Tissue distribution expressed as percentage injected dose per gram of tissue in normal mice bone after 2 hour; type: ADME, organism-based, Bone element; settings: in vivo; procedure, shortened: as §1
Mus musculus [20] = organism: Mus musculus; assay: Tissue distribution expressed as percentage injected dose per gram of tissue in normal mice heart after 1 hour; type: ADME, organism-based; settings: in vivo; procedure, shortened: as §1
Mus musculus [21] = organism: Mus musculus; assay: Tissue distribution expressed as percentage injected dose per gram of tissue in normal mice spleen after 2 hour; type: ADME, organism-based; settings: in vivo; procedure, shortened: as §1
Mus musculus [22] = organism: Mus musculus; assay: Tissue distribution expressed as percentage injected dose per gram of tissue in normal mice large intestine after 1 hour; type: ADME, organism-based; settings: in vivo; procedure, shortened: as §1
Mus musculus [23] = organism: Mus musculus; assay: Tissue distribution expressed as percentage injected dose per gram of tissue in normal mice liver after 1 hour; type: ADME, organism-based; settings: in vivo; procedure, shortened: as §1
Mus musculus [24] = organism: Mus musculus; assay: Tissue distribution expressed as percentage injected dose per gram of tissue in normal mice brain after 4 hour; type: ADME, organism-based; settings: in vivo; procedure, shortened: as §1
Mus musculus [25] = organism: Mus musculus; assay: Tissue distribution expressed as percentage injected dose per gram of tissue in normal mice kidney after 4 hour; type: ADME, organism-based; settings: in vivo; procedure, shortened: as §1
Mus musculus [26] = organism: Mus musculus; assay: Tissue distribution expressed as percentage injected dose per gram of tissue in normal mice muscle after 4 hour; type: ADME, organism-based; settings: in vivo; procedure, shortened: as §1
Mus musculus [27] = organism: Mus musculus; assay: Tissue distribution expressed as percentage injected dose per gram of tissue in normal mice brain after 1 hour; type: ADME, organism-based; settings: in vivo; procedure, shortened: as §1
Mus musculus [28] = organism: Mus musculus; assay: Tissue distribution expressed as percentage injected dose per gram of tissue in normal mice heart after 4 hour; type: ADME, organism-based; settings: in vivo; procedure, shortened: as §1
Mus musculus [29] = organism: Mus musculus; assay: Tissue distribution expressed as percentage injected dose per gram of tissue in normal mice kidney after 1 hour; type: ADME, organism-based; settings: in vivo; procedure, shortened: as §1
Mus musculus [30] = organism: Mus musculus; assay: Tissue distribution expressed as percentage injected dose per gram of tissue in normal mice liver after 2 hour; type: ADME, organism-based; settings: in vivo; procedure, shortened: as §1
Mus musculus [31] = organism: Mus musculus; assay: Tissue distribution expressed as percentage injected dose per gram of tissue in normal mice large intestine after 4 hour; type: ADME, organism-based; settings: in vivo; procedure, shortened: as §1
Mus musculus [32] = organism: Mus musculus; assay: Tissue distribution expressed as percentage injected dose per gram of tissue in normal mice small intestine after 1 hour; type: ADME, organism-based; settings: in vivo; procedure, shortened: as §1
Mus musculus [33] = organism: Mus musculus; assay: Tissue distribution expressed as percentage injected dose per gram of tissue in normal mice thyroid after 4 hour; type: ADME, organism-based, Thyroid gland; settings: in vivo; procedure, shortened: as §1
Mus musculus [34] = organism: Mus musculus; assay: Tissue distribution expressed as percentage injected dose per gram of tissue in normal mice spleen after 1 hour; type: ADME, organism-based; settings: in vivo; procedure, shortened: as §1
Mus musculus [35] = organism: Mus musculus; assay: Tissue distribution expressed as percentage injected dose per gram of tissue in normal mice thyroid after 1 hour; type: ADME, organism-based, Thyroid gland; settings: in vivo; procedure, shortened: as §1
Mus musculus [36] = organism: Mus musculus; assay: Tissue distribution expressed as percentage injected dose per gram of tissue in normal mice blood after 4 hour; type: ADME, organism-based; settings: in vivo; procedure, shortened: as §1
Mus musculus [37] = organism: Mus musculus; assay: Tissue distribution expressed as percentage injected dose per gram of tissue in normal mice large intestine after 2 hour; type: ADME, organism-based; settings: in vivo; procedure, shortened: as §1
Mus musculus [38] = organism: Mus musculus; assay: Tissue distribution expressed as percentage injected dose per gram of tissue in normal mice stomach after 1 hour; type: ADME, organism-based; settings: in vivo; procedure, shortened: as §1
Mus musculus [39] = organism: Mus musculus; assay: Tissue distribution expressed as percentage injected dose per gram of tissue in normal mice lungs after 4 hour; type: ADME, organism-based, Lung; settings: in vivo; procedure, shortened: as §1
Mus musculus [40] = organism: Mus musculus; assay: Tissue distribution expressed as percentage injected dose per gram of tissue in normal mice muscle after 1 hour; type: ADME, organism-based; settings: in vivo; procedure, shortened: as §1
Mus musculus [41] = organism: Mus musculus; assay: Tissue distribution expressed as percentage injected dose per gram of tissue in normal mice small intestine after 2 hour; type: ADME, organism-based; settings: in vivo; procedure, shortened: as §1
Mus musculus [42] = organism: Mus musculus; assay: Tissue distribution expressed as percentage injected dose per gram of tissue in normal mice bone after 4 hour; type: ADME, organism-based, Bone element; settings: in vivo; procedure, shortened: as §1
Mus musculus [43] = organism: Mus musculus; assay: tissue distribution expressed as percentage injected dose per gram of tissue in normal mice heart after 1 hour; type: ADME, organism-based; settings: in vivo

N=C(N)NCc1ccc(F)c(I)c1
ID/g (Mus musculus [1]): 0.1% | ID/g (Mus musculus [2]): 2.3% | ID/g (Mus musculus [3]): 19.2% | ID/g (Mus musculus [4]): 9.7% | ID/g (Mus musculus [5]): 3% | ID/g (Mus musculus [6]): 0.7% | ID/g (Mus musculus [7]): 1.7% | ID/g (Mus musculus [8]): 2.4% | ID/g (Mus musculus [9]): 1.9% | ID/g (Mus musculus [10]): 5.5% | IC50 (SK-N-SH; Homo sapiens, SK-N-SH): 0.2 µM | IC50 (SK-N-SH; sk-n-sh): 0.2 µM | ID/g (Mus musculus [11]): 1.9% | ID/g (Mus musculus [12]): 6.8% | ID/g (Mus musculus [13]): 1.1% | ID/g (Mus musculus [14]): 19.5% | ID/g (Mus musculus [15]): 19.7% | ID/g (Mus musculus [16]): 21.3% | ID/g (Mus musculus [17]): 3.2% | ID/g (Mus musculus [18]): 0.9% | ID/g (Mus musculus [19]): 0.9% | ID/g (Mus musculus [20]): 18.2% | ID/g (Mus musculus [21]): 3.7% | ID/g (Mus musculus [22]): 3.8% | ID/g (Mus musculus [23]): 10.5% | ID/g (Mus musculus [24]): 0.2% | ID/g (Mus musculus [25]): 1.9% | ID/g (Mus musculus [26]): 1.5% | ID/g (Mus musculus [27]): 0.1% | ID/g (Mus musculus [28]): 18.3% | ID/g (Mus musculus [29]): 2.6% | ID/g (Mus musculus [30]): 9.2% | ID/g (Mus musculus [31]): 3.8% | ID/g (Mus musculus [32]): 5.5% | ID/g (Mus musculus [33]): 1.5% | ID/g (Mus musculus [34]): 3.8% | ID/g (Mus musculus [35]): 1.8% | ID/g (Mus musculus [36]): 0.4% | ID/g (Mus musculus [37]): 4.5% | ID/g (Mus musculus [38]): 3% | ID/g (Mus musculus [39]): 4% | ID/g (Mus musculus [40]): 1.7% | ID/g (Mus musculus [41]): 4.3% | ID/g (Mus musculus [42]): 0.7%

N=C(N)NCc1cccc(F)c1 [M-FLUOROBENZYLGUANIDINE]
ID/g (Mus musculus [15]): 23.8% | ID/g (Mus musculus [16]): 13.9% | ID/g (Mus musculus [20]): 21% | ID/g (Mus musculus [28]): 10.5%

N=C(N)NCc1ccc(F)cc1
ID/g (Mus musculus [15]): 20.3% | ID/g (Mus musculus [16]): 15.3% | ID/g (Mus musculus [43]): 9.7% | ID/g (Mus musculus [28]): 5.9%
